Test results published in ChEMBL document CHEMBL1800052, “Regioselective Suzuki coupling of dihaloheteroaromatic compounds as a rapid strategy to synthesize potent rigid combretastatin analogues” (J Med Chem, 2011).
Activity calls are given as the source filed them. The rule behind the calls is not given here.

Key:
[1] = tested on: SH-SY5Y; test: Cytotoxicity against human SH-SY5Y cells assessed as cell viability at 1 uM after 48 hrs by MTT assay; format: functional; details: read-out: Activity
Outline: (§1)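 SH-SY5Y cells in 50% DMEM/50% F-12 with 10% FBS, 2 mM L-glutamine, penicillin and streptomycin, grown 48 h with or without compound. Cells were washed in Locke's solution (pH 7.6), given MTT (250 μg/mL) for 30 min at 37 °C, solubilized in isopropyl alcohol/HCl, and read at 570 nm. Single-point values are % viable cells at 1 μM. IC50s come from fitted full concentration-response curves; mean ± SD of 12 determinations from 3 experiments.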

[2] = tested on: SH-SY5Y; test: Cytotoxicity against human SH-SY5Y cells assessed as cell viability after 48 hrs by MTT assay; format: functional, cell-based; outline: as §1
[3] = tested on: HeLa; test: Cytotoxicity against human HeLa cells assessed as cell viability after 48 hrs by MTT assay; format: functional, cell-based
[4] = tested on: HeLa; test: Cell cycle arrest in human HeLa cells assessed as accumulation at G2/M phase at 3 times IC50 value after 16 hrs using propidium iodide staining by FACS analysis; format: functional, cell-based
Outline: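 Cells were treated 16 h with vehicle or 3 × IC50 compound, washed in PBS, fixed in ice-cold 30:70 PBS/EtOH, and stored at −20 °C. They were then treated with RNase (100 μg/mL) for 30 min at RT and stained with propidium iodide (100 μg/mL) in PBS with 5 mM EDTA for 30 min in the dark. DNA content was read by flow cytometry, representative of three experiments.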

[5] = target: T1, Tubulin alpha (Homo sapiens) (UniProt P0DPH7+P68366+Q71U36+P68363+Q9BQE3+Q6PEY2+A6NHL2+Q9NY65); test: Inhibition of tubulin alpha in human SH-SY5Y cells assessed as inhibition of tubulin alpha polymerization at 3 times IC50 value after 24 hrs by immunofluorescence; format: cell-based
Outline: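 Cells were fixed in 3.7% paraformaldehyde for 20 min, permeabilized in ice-cold 80% MeOH, and blocked with 0.2% fish gelatine. Staining used anti-α-tubulin (1:1000, 20 min RT), then Alexa 488 anti-mouse with DRAQ5 nuclear stain. Imaging was by confocal microscopy with a 63× oil objective.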

[6] = target: T1, Tubulin alpha (Homo sapiens); test: Inhibition of tubulin alpha polymerization in human HeLa cells assessed as increase in soluble tubulin alpha fraction at 3 times IC50 value after 16 hrs by Western blotting in presence of paclitaxel; format: cell-based
Outline: (§2)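 Cells were grown 16 h with or without drug (3 × IC50), trypsinized, and lysed 10 min at RT in hypotonic buffer (20 mM Tris-HCl pH 6.8, 1 mM MgCl2, 2 mM EGTA, 0.5% NP-40, protease inhibitors) containing 4 μg/mL paclitaxel. Protein-normalized lysate (50 μg) was spun at 13 000 rpm for 15 min. Pellet (polymerized) and supernatant (free) fractions were run on 10% SDS-PAGE and blotted with anti-α-tubulin, read by chemiluminescence.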

[7] = target: T1, Tubulin alpha (Homo sapiens); test: Inhibition of tubulin alpha polymerization in human HeLa cells assessed as decreased pelletable tubulin alpha fraction at 3 times IC50 value after 16 hrs by Western blotting in presence of paclitaxel; format: cell-based; outline: as §2
[8] = Inhibition of tubulin alpha polymerization; details: concentration not given here

SMILES: COc1cccc(-c2cscc2-c2cc(OC)c(OC)c(OC)c2)c1F
- viability at 1 µM [1]: 28%
- IC50 [2]: 330 nM
- IC50 [3]: 430 nM

SMILES: COc1ccc(-c2cscc2-c2cc(OC)c(OC)c(OC)c2)cn1
- viability at 1 µM [1]: 82%

SMILES: COc1cc(-c2cscc2-c2ccc(Cl)c(C(F)(F)F)c2)cc(OC)c1OC
- viability at 1 µM [1]: 91%

SMILES: COc1ccc(-c2cscc2-c2cc(OC)c(OC)c(OC)c2)cc1O
- Activity [4]: Active
- viability at 1 µM [1]: 29%
- tubulin polymerization inhibition (qualitative call) [5]: Active
- IC50 [2]: 79 nM
- inhibition [6]: Active
- IC50 [3]: 200 nM
- inhibition [7]: Active

SMILES: COc1cc(-c2cscc2-c2cccc(OC)c2OC)cc(OC)c1OC
- viability at 1 µM [1]: 90%

SMILES: COc1cc(-c2cscc2-c2cccc(C(F)(F)F)c2)cc(OC)c1OC
- viability at 1 µM [1]: 91%

SMILES: COc1ccc(C2=C(c3cc(OC)c(OC)c(OC)c3)CCC2)cc1O
- Activity [4]: Active
- viability at 1 µM [1]: 33%
- tubulin polymerization inhibition (qualitative call) [5]: Active
- IC50 [2]: 37 nM
- inhibition [6]: Active
- IC50 [3]: 300 nM
- inhibition [7]: Active

SMILES: COc1cc(-c2cscc2-c2cnc3ccccc3c2)cc(OC)c1OC
- viability at 1 µM [1]: 45%

SMILES: COc1cccc(-c2cscc2-c2cc(OC)c(OC)c(OC)c2)c1
- viability at 1 µM [1]: 49%

SMILES: COc1ccc(-c2ccoc2-c2cc(OC)c(OC)c(OC)c2)cc1
- viability at 1 µM [1]: 23%
- IC50 [2]: 28 nM
- IC50 [3]: 17 nM

SMILES: COc1cc(-c2cscc2-c2ccc(O)cc2)cc(OC)c1OC
- viability at 1 µM [1]: 93%

SMILES: COc1cc(-c2cscc2-c2cccnc2)cc(OC)c1OC
- viability at 1 µM [1]: 109%

SMILES: COc1cc(-c2cscc2-c2ccc3c(c2)OCCO3)cc(OC)c1OC
- Activity [4]: Active
- viability at 1 µM [1]: 27%
- IC50 [2]: 350 nM
- IC50 [3]: 420 nM

SMILES: COc1cc(-c2cscc2-c2ccc(C)c(F)c2)cc(OC)c1OC
- Activity [4]: Active
- viability at 1 µM [1]: 30%
- IC50 [2]: 310 nM
- IC50 [3]: 420 nM

SMILES: COc1ccc(-c2cscc2-c2cc(OC)c(OC)c(OC)c2)cc1OC
- viability at 1 µM [1]: 94%

SMILES: COc1ccc(-c2cscc2-c2cc(OC)c(OC)c(OC)c2)c(OC)c1
- viability at 1 µM [1]: 90%

SMILES: COc1cc(-c2cscc2-c2cccc3ccccc23)cc(OC)c1OC
- viability at 1 µM [1]: 83%

SMILES: COc1ccc(-c2occc2-c2cc(OC)c(OC)c(OC)c2)cc1
- viability at 1 µM [1]: 24%
- tubulin polymerization inhibition (qualitative call) [5]: Active
- IC50 [2]: 34 nM
- IC50 [3]: 170 nM

SMILES: COc1cc(-c2cscc2-c2ccc(OC(F)(F)F)cc2)cc(OC)c1OC
- viability at 1 µM [1]: 93%

SMILES: COc1ccc(-c2cscc2-c2cc(OC)c(OC)c(OC)c2)cc1
- viability at 1 µM [1]: 31%
- IC50 [2]: 480 nM
- IC50 [3]: 420 nM

SMILES: COc1cc(-c2cscc2-c2cc(OC)c(OC)c(OC)c2)cc(OC)c1OC
- viability at 1 µM [1]: 91%

SMILES: COc1cc(-c2cscc2-c2ccc(C)c(C)c2)cc(OC)c1OC
- viability at 1 µM [1]: 84%

SMILES: COc1ccc(-c2cscc2-c2cc(OC)c(OC)c(OC)c2)cc1C
- viability at 1 µM [1]: 80%

SMILES: COc1cc(-c2cscc2-c2ccc(SC)cc2)cc(OC)c1OC
- viability at 1 µM [1]: 51%

SMILES: COc1cc(-c2cscc2-c2ccc3c(c2)OCO3)cc(OC)c1OC
- viability at 1 µM [1]: 65%

SMILES: COc1ccc(-c2occc2-c2cc(OC)c(OC)c(OC)c2)cc1O
- Activity [4]: Active
- inhibition [8]: 50%
- viability at 1 µM [1]: 20%
- IC50 [2]: 9.4 nM
- inhibition [6]: Active
- IC50 [3]: 20 nM
- inhibition [7]: Active

SMILES: COc1ccc(/C=C\c2cc(OC)c(OC)c(OC)c2)cc1O [COMBRETASTATIN A4]
- Activity [4]: Active
- viability at 1 µM [1]: 23%
- tubulin polymerization inhibition (qualitative call) [5]: Active
- IC50 [2]: 2.3 nM
- inhibition [6]: Active
- IC50 [3]: 1.7 nM
- inhibition [7]: Active

SMILES: COc1cc(-c2cscc2-c2cccc3ncccc23)cc(OC)c1OC
- viability at 1 µM [1]: 100%

SMILES: COc1ccc(-c2ccoc2-c2cc(OC)c(OC)c(OC)c2)cc1O
- Activity [4]: Active
- viability at 1 µM [1]: 23%
- tubulin polymerization inhibition (qualitative call) [5]: Active
- IC50 [2]: 2.4 nM
- inhibition [6]: Active
- IC50 [3]: 3.1 nM
- inhibition [7]: Active

SMILES: COc1cc(-c2cscc2-c2cccc([N+](=O)[O-])c2)cc(OC)c1OC
- viability at 1 µM [1]: 108%

SMILES: COc1cc(-c2cscc2-c2cccc(C#N)c2)cc(OC)c1OC
- viability at 1 µM [1]: 97%

SMILES: COc1ccc(-c2cscc2-c2cc(OC)c(OC)c(OC)c2)cc1F
- viability at 1 µM [1]: 52%
